Measurements reported in paper PMC9889650 (Journal of Veterinary Internal Medicine, 2022).
Like-named read-outs stand apart in the source and are kept apart here.

How the values were obtained:
[1] = tested on: primary canine T cell cancers (T cell lymphoma, TZL, T-CLL) neoplastic T lymphocytes; assay: In vitro BH3 mimetics sensitivity cell kill assay, primary canine T cell cancers; assay type: cell-based; conditions: dog 26, multicentric large T cell lymphoma, neoplastic CD3+ nodal T cells, 24 h
[2] = tested on: MDCK immortalized canine kidney cells; assay: Cell viability after 24h treatment, MDCK cell line; assay type: cell-based, dog
How it was run: (§1)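 MDCK canine kidney cells were kept in DMEM with 10% FCS and penicillin/streptomycin at 37°C, 5% CO2, for at most four passages, and tested Mycoplasma-negative. As a control line they were given a BH3 mimetic at 2 nM–10 μM, with 0.001% DMSO as the negative control, for 24 h.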

[3] = tested on: canine osteosarcoma cell line OSCA40; assay: Cell viability after 24h treatment, OSCA40 cell line; assay type: cell-based, dog; conditions: OSCA40, 24h
How it was run: as §1, with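 “OSCA40” for “MDCK”, “osteosarcoma” for “kidney”, “α-MEM” for “DMEM”, “FCS, 10 mM L-glutamine” for “FCS”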

[4] = tested on: human B‐cell acute lymphoblastic leukemia cell line RS4;11; assay: Cell viability after 24h treatment, RS4; assay type: cell-based; conditions: RS4;11 positive control
How it was run: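 RS4;11 human B-ALL cells had their identity genetically confirmed and were grown in RPMI with 10% FCS and penicillin/streptomycin at 37°C, 5% CO2, for at most four passages. They were run as a control with each experiment at 1 × 10^5 cells/well in single replicates, given a BH3 mimetic at 2 nM–10 μM or 0.001% DMSO for 24 h at 37°C.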

[5] = dogs, 20 mg/kg once a day; cited from earlier work
[6] = tested on: human DLBCL (hDLBCL); conditions: single‐agent treatment; cited from earlier work
[7] = tested on: Beagles; conditions: 2 to 20 mg/kg PO daily for up to 9 months; cited from earlier work
[8] = people, 400 mg daily dosing; cited from earlier work

Compound | EC50 [1] | sensitivity in vitro [2] | sensitivity in vitro [3] | sensitivity in vitro [4] | area under the curve (AUC) [5] | overall response rate [6] | Other clinical toxicities [7] | average reduction in circulating lymphocytes [7] | hematological finding [7] | area under the curve (AUC) [8]
CC1(C)CCC(c2ccc(Cl)cc2)=C(CN2CCN(c3ccc(C(=O)NS(=O)(=O)c4ccc(N[C@H](CCN5CCOCC5)CSc5ccccc5)c(S(=O)(=O)C(F)(F)F)c4)cc3)CC2)C1 [NAV, navitoclax] | 20.8 nM | resistance | resistance | – | – | – | – | – | – | –
CC1(C)CCC(CN2CCN(c3ccc(C(=O)NS(=O)(=O)c4ccc(NCC5CCOCC5)c([N+](=O)[O-])c4)c(Oc4cnc5[nH]ccc5c4)c3)CC2)=C(c2ccc(Cl)cc2)C1 [VEN, venetoclax] | 7.9 nM | resistance | resistance | sensitive | 73600 ng·h/mL | 18% | grade 2 weight loss associated with hyporexia, and leukotricia | 81% | mild anemia | 31800 ng·h/mL
